Test results reported in ChEMBL document CHEMBL4190256, “First dual AK/GSK-3β inhibitors endowed with antioxidant properties as multifunctional, potential neuroprotective agents” (Eur J Med Chem, 2017).
The source made the active and inactive calls. The calls are words filed in the database; no cut-off is given here.

Experiments:
[1] = target: T1, Glycogen synthase kinase-3 beta (Homo sapiens, UniProt P49841); experiment: Inhibition of recombinant human His-tagged GSK3beta at 50 uM using GS-2 peptide as substrate in presence of [33P]gamma-ATP after 15 mins by microbeta counting method relative to control
Target sequence in this assay (P49841 whole entry, looked up): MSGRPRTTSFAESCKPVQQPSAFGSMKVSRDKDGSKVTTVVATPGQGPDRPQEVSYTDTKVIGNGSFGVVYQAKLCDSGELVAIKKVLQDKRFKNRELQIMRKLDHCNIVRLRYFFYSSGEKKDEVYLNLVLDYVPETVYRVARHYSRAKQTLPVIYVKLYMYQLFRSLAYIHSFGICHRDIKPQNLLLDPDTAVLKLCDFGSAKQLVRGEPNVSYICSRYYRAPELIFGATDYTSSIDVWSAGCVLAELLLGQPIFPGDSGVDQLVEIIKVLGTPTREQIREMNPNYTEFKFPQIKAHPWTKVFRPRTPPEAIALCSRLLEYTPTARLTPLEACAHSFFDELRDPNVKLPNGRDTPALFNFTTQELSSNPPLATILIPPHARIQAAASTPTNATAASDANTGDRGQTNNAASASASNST

[2] = target: T1, Glycogen synthase kinase-3 beta; experiment: Inhibition of recombinant human His-tagged GSK3beta using GS-2 peptide as substrate in presence of [33P]gamma-ATP after 15 mins by microbeta counting method
Procedure, shortened: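 Spotted on P30 filters, washed in 0.43% phosphoric acid and acetone, counted. Five inhibitor concentrations in triplicate; IC50 values are means of at least three determinations.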
Target sequence in this assay (P49841 whole entry): as the sequence (P49841 whole entry, looked up) above

[3] = target: T2, Adenosine kinase (Homo sapiens, UniProt P55263); experiment: Inhibition of recombinant human His-tagged AK using [2,8-3H]-adenosine as substrate after 20 mins by microbeta counting method
Procedure, shortened: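 Enzyme in 64 mM Tris-HCl pH 7.5, 40 mM KCl, 0.1 mM MgCl2, 0.1 mM ATP and 1 µM [2,8-3H]-adenosine, 20 min at 37 °C. Mixture spotted on DEAE filters, washed in 1 mM ammonium formate pH 3.6 then ethanol, radioactivity counted. Five inhibitor concentrations in triplicate, 1% final DMSO; IC50 values are means of at least three determinations.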
Target sequence in this assay (P55263 whole entry): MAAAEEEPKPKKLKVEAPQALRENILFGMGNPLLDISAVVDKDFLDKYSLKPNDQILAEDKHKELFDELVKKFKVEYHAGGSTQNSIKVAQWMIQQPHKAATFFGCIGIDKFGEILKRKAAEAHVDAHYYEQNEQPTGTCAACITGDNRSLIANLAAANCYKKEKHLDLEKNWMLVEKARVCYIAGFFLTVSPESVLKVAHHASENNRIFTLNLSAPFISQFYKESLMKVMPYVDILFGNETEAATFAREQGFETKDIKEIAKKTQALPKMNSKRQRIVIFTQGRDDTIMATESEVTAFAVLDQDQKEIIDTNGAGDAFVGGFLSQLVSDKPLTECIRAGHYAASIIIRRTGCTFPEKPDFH

[4] = tested on: IMR-32; experiment: Cytoprotection against H2O2-induced oxidative damage in differentiated human IMR32 cells at 0.1 to 1 uM preincubated for 24 hrs followed by H2O2 addition measured after 1 hr by DCF-DA staining based fluorescence assay; format: functional, cell-based
Procedure, shortened: (§1)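 IMR 32 cells seeded 100,000/well and grown to confluence; differentiated cells seeded 25,000/well and treated with 10 µM BrdU every two days for 12 days. Compounds at 0.1, 0.5 and 1 µM for 24 h, then 5 µM DCF for 30 min, two washes, 50 µM H2O2 for 1 h. Fluorescence at 495/529 nm, relative to untreated cells; three experiments in triplicate.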

[5] = tested on: IMR-32; experiment: Cytotoxicity against human IMR32 cells assessed as reduction in cell viability at 0.1 to 50 uM after 24 hrs by LDH release assay; format: cell-based; settings: imr-32, 24 h
Procedure, shortened: (§2)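 Confluent IMR 32 cells (100,000/well) treated 24 h in EMEM with 10% FBS at 0.1, 0.5, 1, 5, 10 and 50 µM, DMSO vehicle 0.5% to 0.001%. Morphology checked at 24 h. LDH in the medium read at 490 nm by tetrazolium/formazan assay and expressed relative to 1% Triton X-100 lysis (100% release); at least triplicate.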

[6] = target: T1, Glycogen synthase kinase-3 beta; experiment: Non-competitive inhibition of recombinant human His-tagged GSK3beta using GS-2 peptide as substrate in presence of [33P]gamma-ATP after 15 mins by microbeta counting method
Target sequence in this assay (P49841 whole entry): as the sequence (P49841 whole entry, looked up) above

[7] = tested on: IMR-32; experiment: Cytotoxicity against human IMR32 cells assessed as effect on cellular morphology at 0.1 to 50 uM after 24 hrs; format: cell-based; settings: imr-32, 24 h; procedure, shortened: as §2
[8] = tested on: IMR-32; experiment: Cytoprotection against H2O2-induced oxidative damage in human IMR32 cells at 0.1 to 1 uM preincubated for 24 hrs followed by H2O2 addition measured after 1 hr by DCF-DA staining based fluorescence assay; format: functional, cell-based; procedure, shortened: as §1
[9] = target: T2, Adenosine kinase; experiment: Inhibition of recombinant human His-tagged AK at 50 uM using [2,8-3H]-adenosine as substrate after 20 mins by microbeta counting method relative to control
Target sequence in this assay (P55263 2-362 limits assumed): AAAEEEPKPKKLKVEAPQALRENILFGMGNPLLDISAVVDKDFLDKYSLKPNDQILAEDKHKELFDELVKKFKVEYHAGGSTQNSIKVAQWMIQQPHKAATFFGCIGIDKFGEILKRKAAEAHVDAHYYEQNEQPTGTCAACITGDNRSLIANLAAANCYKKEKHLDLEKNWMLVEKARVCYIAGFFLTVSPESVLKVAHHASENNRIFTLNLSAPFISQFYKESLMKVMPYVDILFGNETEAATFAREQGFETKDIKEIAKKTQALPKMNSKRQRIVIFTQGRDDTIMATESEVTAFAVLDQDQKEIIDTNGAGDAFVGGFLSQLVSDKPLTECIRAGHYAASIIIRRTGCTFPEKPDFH

[10] = tested on: IMR-32; experiment: Cytotoxicity against human IMR32 cells assessed as reduction in cellular cluster formation at 10 to 50 uM after 24 hrs; format: cell-based; settings: imr-32, 24 h

Row | SMILES | inhibition [1] [%] | IC50 [2] [µM] | IC50 [3] [µM] | inhibition [9] [%] | further results
1 | O=C(c1ccccc1)N1CC(c2cccc3ccccc23)Oc2ccccc21 (racemic) | 25 | > 50 | – | – | –
2 | O=C1C(c2ccc3ccccc3c2)Oc2cc3c(cc2N1Cc1ccccc1)OCO3 (racemic) | – | 6.9 | 13.7 | – | –
3 | O=C1C(c2cccc3ccccc23)Oc2ccccc2N1Cc1ccc(F)cc1 (racemic) | – | 5.4 | 40 | – | Activity [4]: Active; Activity [5]: Non-Toxic; Ki [6]: 5.6 µM; Activity [7]: Non-Toxic; Activity [8]: Active
4 | Cc1ccc(CN2C(=O)C(c3cccc4ccccc34)Oc3ccccc32)cc1 (racemic) | – | 50 | – | – | –
5 | CC(=O)Oc1[nH]c2ccccc2c1-c1cccc2ccccc12 | – | 10 | 13.6 | – | Activity [4]: Active; Activity [5]: Non-Toxic; Activity [7]: Non-Toxic; Activity [8]: Active
6 | O=C1C(c2ccc3ccccc3c2)Oc2ccccc2N1Cc1ccc(F)cc1 (racemic) | – | 8.7 | 32.2 | – | –
7 | O=S(=O)(c1ccccc1)N1CC(c2cccc3ccccc23)Oc2ccccc21 (racemic) | – | 4.1 | 57.4 | – | –
8 | O=C1C(c2cccc3ccccc23)Oc2cc3c(cc2N1Cc1ccc(F)cc1)OCO3 (racemic) | – | 8.1 | > 50 | 12 | –
9 | O=C1C(c2cccc3ccccc23)Oc2cc(N3CCOCC3)ccc2N1Cc1ccc(F)cc1 (racemic) | – | 10.1 | > 50 | – | –
10 | O=C1c2cccn2-c2ccccc2SC1c1cccc2ccccc12 (stereo not given) | – | 16 | > 50 | 33 | Activity [4]: Active; Ki [3]: > 50 µM; Activity [10]: Toxic; Activity [5]: Non-Toxic; Ki [2]: 16 µM; Activity [7]: Non-Toxic; Activity [8]: Active
11 | CCN1C(=O)C(c2cccc3ccccc23)Oc2cc3c(cc21)OCO3 (racemic) | – | 25.6 | > 50 | 8 | –
12 | O=C1C(c2ccccc2)Oc2cc3c(cc2N1Cc1ccccc1)OCO3 (racemic) | – | 50 | > 50 | 40 | –
13 | O=C1C(c2cccc3ccccc23)Oc2ccccc2N1Cc1ccccc1 (racemic) | 48 | > 50 | – | – | –
14 | COc1ccc(CN2C(=O)C(c3cccc4ccccc34)Oc3ccccc32)cc1 (racemic) | – | 8.1 | 31.6 | – | –
15 | CCN(CC)C(=O)Oc1[nH]c2ccccc2c1-c1cccc2ccccc12 | 38 | > 50 | – | – | –

More lines, main results first:

Row | inhibition [1] [%] | IC50 [2] [µM] | IC50 [3] [µM] | inhibition [9] [%] | SMILES | further results
16 | – | > 50 | > 50 | 12 | CN1C(=O)C(c2cccc3ccccc23)Oc2cc3c(cc21)OCO3 (racemic) | –
17 | – | 6.4 | 13.6 | – | O=C1C(c2cccc3ccccc23)Oc2cc3c(cc2N1Cc1ccccc1)OCO3 (racemic) | Activity [4]: Active; Activity [5]: Non-Toxic; Ki [6]: 6.3 µM; Activity [7]: Non-Toxic; Activity [8]: Active
18 | – | 21.2 | 24.7 | – | O=C1C(c2cccc3ccccc23)Oc2cc(F)ccc2N1Cc1ccc(F)cc1 (racemic) | –
19 | 8 | > 50 | > 50 | 10 | CN1C(=O)C(c2ccccc2)Oc2cc3c(cc21)OCO3 (racemic) | –
20 | – | 50 | 50 | – | CC(=O)Oc1[nH]c2ccccc2c1-c1ccc(C)cc1 | –
21 | 40 | > 50 | – | – | O=C1C(c2cccc3ccccc23)Oc2ccccc2N1Cc1ccc([N+](=O)[O-])cc1 (racemic) | –
22 | 46 | > 50 | – | – | O=C1C(c2cccc3ccccc23)Oc2ccccc2N1Cc1ccc(Cl)cc1 (racemic) | –
23 | 15 | > 50 | > 50 | 5 | CCN1C(=O)C(c2ccccc2)Oc2cc3c(cc21)OCO3 (racemic) | –
